Experimental data taken from ChEMBL document CHEMBL1139009, “Analogues of neurohypophyseal hormones, oxytocin and arginine vasopressin, conformationally restricted in the N-terminal part of the molecule” (J Med Chem, 2006).

Key:
[1] = target: Vasopressin V1a receptor (Rattus norvegicus) (UniProt P30560); assay: Pressor activity against V1a receptor in Wistar rat
Oxytocin receptor = target: T1, Oxytocin receptor (Rattus norvegicus, UniProt P70536); assay: (§1) Uterotonic activity against OT receptor in Wistar rat in absence of magnesium; type: functional
T1 sequence (P70536 whole entry): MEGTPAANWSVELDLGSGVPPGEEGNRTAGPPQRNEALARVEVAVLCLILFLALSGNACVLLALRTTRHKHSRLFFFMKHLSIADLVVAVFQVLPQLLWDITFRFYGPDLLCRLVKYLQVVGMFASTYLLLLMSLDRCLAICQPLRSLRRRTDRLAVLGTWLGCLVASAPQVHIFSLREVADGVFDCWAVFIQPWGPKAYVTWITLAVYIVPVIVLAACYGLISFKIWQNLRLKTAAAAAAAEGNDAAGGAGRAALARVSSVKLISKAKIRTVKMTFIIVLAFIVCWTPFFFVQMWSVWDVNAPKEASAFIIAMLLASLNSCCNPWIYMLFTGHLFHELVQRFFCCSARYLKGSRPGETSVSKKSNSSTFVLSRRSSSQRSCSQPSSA
How it was run: (§2)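 Isolated uterus from female Wistar rats estrogenized 48 h beforehand, tested in vitro without magnesium ions. Synthetic oxytocin served as standard. Dose-response curves from single administrations or cumulative dosing without washing. Values are means of three to five separate experiments.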

Rattus norvegicus [2] = species: Rattus norvegicus; assay: Antidiuretic activity against V2 receptor in Wistar rat at antidiuresis half life of 60 min; type: functional, Urine
Rattus norvegicus [3] = species: Rattus norvegicus; assay: Antidiuretic activity against V2 receptor in Wistar rat at antidiuresis half life of 200 min; type: functional, Urine
[4] = target: T2, Oxytocin receptor (Rattus norvegicus) (UniProt P70536); assay: as §1; type: functional
T2 sequence (whole entry): T1 sequence (P70536 whole entry)
How it was run: as §2

Vasopressin V1a receptor (Rattus norvegicus), sequence (P30560 whole entry, looked up): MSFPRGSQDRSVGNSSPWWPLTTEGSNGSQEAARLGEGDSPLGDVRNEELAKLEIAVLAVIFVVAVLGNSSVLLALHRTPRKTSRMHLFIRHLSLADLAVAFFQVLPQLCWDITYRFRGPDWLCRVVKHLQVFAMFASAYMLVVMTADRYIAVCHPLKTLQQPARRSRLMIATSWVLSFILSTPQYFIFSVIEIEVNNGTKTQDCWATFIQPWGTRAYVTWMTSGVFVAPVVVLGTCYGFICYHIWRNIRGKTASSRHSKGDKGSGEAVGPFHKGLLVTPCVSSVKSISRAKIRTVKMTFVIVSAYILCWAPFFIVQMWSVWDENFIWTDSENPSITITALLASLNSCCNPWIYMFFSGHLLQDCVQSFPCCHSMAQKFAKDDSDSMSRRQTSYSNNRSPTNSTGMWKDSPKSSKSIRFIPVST

Compound | pressor activity [1] | Activity (Rattus norvegicus [2]) | other results
CC(C)C[C@H](NC(=O)[C@@H]1CCCN1C(=O)[C@H]1CSSCCC(=O)N2CCN(C(=O)[C@@H]2Cc2ccccc2)[C@@H](Cc2ccccc2)C(=O)N[C@@H](CCC(N)=O)C(=O)N[C@@H](CC(N)=O)C(=O)N1)C(=O)NCC(N)=O | 0 IU/mg |  | 
NC(=O)CC[C@@H]1NC(=O)[C@H](Cc2ccccc2)NC(=O)[C@H](Cc2ccc(O)cc2)NC(=O)[C@@](N)(CO)CSSC[C@@H](C(=O)N2CCC[C@H]2C(=O)N[C@@H](CCCN=C(N)N)C(=O)NCC(N)=O)NC(=O)[C@H](CC(N)=O)NC1=O [listing 1 of 2 here] |  |  | pA2 (Oxytocin receptor): 6.4
CC(C)[C@@H]1NC(=O)[C@H](C)N(Cc2ccccc2)C(=O)[C@H](Cc2ccc(O)cc2)NC(=O)CCSSC[C@@H](C(=O)N2CCC[C@H]2C(=O)N[C@@H](CCCN=C(N)N)C(=O)NCC(N)=O)NC(=O)[C@H](CC(N)=O)NC1=O |  | <0.04 IU/mg | 
NC(=O)CC[C@@H]1NC(=O)[C@H](Cc2ccccc2)NC(=O)[C@H](Cc2ccc(O)cc2)NC(=O)[C@@](N)(CO)CSSC[C@@H](C(=O)N2CCC[C@H]2C(=O)N[C@@H](CCCN=C(N)N)C(=O)NCC(N)=O)NC(=O)[C@H](CC(N)=O)NC1=O [listing 2 of 2 here] |  | 4.5 IU/mg | Activity (Rattus norvegicus [3]): 22.5 IU/mg
CC(C)[C@@H]1NC(=O)[C@H](C)N(Cc2ccccc2)C(=O)[C@H](Cc2ccc(O)cc2)NC(=O)CC2(CCCCC2)SSC[C@@H](C(=O)N2CCC[C@H]2C(=O)N[C@@H](CCCN=C(N)N)C(=O)NCC(N)=O)NC(=O)[C@H](CC(N)=O)NC1=O |  | <0.04 IU/mg | 
CC(C)C[C@H](NC(=O)[C@@H]1CCCN1C(=O)[C@H]1CSSC2(CCCCC2)CC(=O)N2CCN(C(=O)[C@@H]2Cc2ccccc2)[C@@H](Cc2ccccc2)C(=O)N[C@@H](CCC(N)=O)C(=O)N[C@@H](CC(N)=O)C(=O)N1)C(=O)NCC(N)=O | 0 IU/mg |  | 
CC(C)C[C@H](NC(=O)[C@@H]1CCCN1C(=O)[C@@H]1CSSC2(CCCCC2)CC(=O)N2CCN(C(=O)[C@@H]2Cc2ccccc2)[C@@H](Cc2ccccc2)C(=O)N[C@@H](CCC(N)=O)C(=O)N[C@@H](CC(N)=O)C(=O)N1)C(=O)NCC(N)=O [listing 1 of 2 here] |  |  | pA2 (Oxytocin receptor): 6.72
CC(C)C[C@H](NC(=O)[C@@H]1CCCN1C(=O)[C@@H]1CSSC2(CCCCC2)CC(=O)N2CCN(C(=O)[C@@H]2Cc2ccccc2)[C@@H](Cc2ccccc2)C(=O)N[C@@H](CCC(N)=O)C(=O)N[C@@H](CC(N)=O)C(=O)N1)C(=O)NCC(N)=O [listing 2 of 2 here] |  | <0.04 IU/mg | 
CC(C)C[C@H](NC(=O)[C@@H]1CCCN1C(=O)[C@@H]1CSSCCC(=O)N2CCN(C(=O)[C@@H]2Cc2ccccc2)[C@@H](Cc2ccccc2)C(=O)N[C@@H](CCC(N)=O)C(=O)N[C@@H](CC(N)=O)C(=O)N1)C(=O)NCC(N)=O [listing 1 of 2 here] |  | <0.04 IU/mg | 
CC(C)C[C@H](NC(=O)[C@@H]1CCCN1C(=O)[C@H]1CSSC[C@@H](N)C(=O)N2CCN(C(=O)[C@@H]2Cc2ccccc2)[C@@H](Cc2ccccc2)C(=O)N[C@@H](CCC(N)=O)C(=O)N[C@@H](CC(N)=O)C(=O)N1)C(=O)NCC(N)=O | 0 IU/mg |  | 
CC(C)[C@@H]1NC(=O)[C@H](C)N(Cc2ccccc2)C(=O)[C@H](Cc2ccc(O)cc2)NC(=O)[C@@H](N)CSSC[C@@H](C(=O)N2CCC[C@H]2C(=O)N[C@@H](CCCN=C(N)N)C(=O)NCC(N)=O)NC(=O)[C@H](CC(N)=O)NC1=O |  | <0.04 IU/mg | 
CC(C)C[C@H](NC(=O)[C@@H]1CCCN1C(=O)[C@@H]1CSSC[C@H](N)C(=O)N2CCN(C(=O)[C@@H]2Cc2ccccc2)[C@@H](Cc2ccccc2)C(=O)N[C@@H](CCC(N)=O)C(=O)N[C@@H](CC(N)=O)C(=O)N1)C(=O)NCC(N)=O [listing 1 of 2 here] |  |  | pA2 (Oxytocin receptor): 6.82
CC(C)C[C@H](NC(=O)[C@@H]1CCCN1C(=O)[C@@H]1CSSCCC(=O)N2CCN(C(=O)[C@@H]2Cc2ccccc2)[C@@H](Cc2ccccc2)C(=O)N[C@@H](CCC(N)=O)C(=O)N[C@@H](CC(N)=O)C(=O)N1)C(=O)NCC(N)=O [listing 2 of 2 here] |  |  | pA2 (Oxytocin receptor): 6.5
CC(C)C[C@H](NC(=O)[C@@H]1CCCN1C(=O)[C@@H]1CSSC[C@H](N)C(=O)N2CCN(C(=O)[C@@H]2Cc2ccccc2)[C@@H](Cc2ccccc2)C(=O)N[C@@H](CCC(N)=O)C(=O)N[C@@H](CC(N)=O)C(=O)N1)C(=O)NCC(N)=O [listing 2 of 2 here] |  | <0.04 IU/mg | 

More lines, main results first:

pressor activity [1] | Compound | Activity (Rattus norvegicus [2]) | other results
0 IU/mg | CC(C)[C@@H]1NC(=O)[C@H](C)N(Cc2ccccc2)C(=O)[C@H](Cc2ccc(O)cc2)NC(=O)[C@H](N)CSSC[C@H](C(=O)N2CCC[C@H]2C(=O)N[C@@H](CCCN=C(N)N)C(=O)NCC(N)=O)NC(=O)[C@H](CC(N)=O)NC1=O |  | 
0 IU/mg | CC(C)[C@@H]1NC(=O)[C@H](C)N(Cc2ccccc2)C(=O)[C@H](Cc2ccc(O)cc2)NC(=O)CC2(CCCCC2)SSC[C@H](C(=O)N2CCC[C@H]2C(=O)N[C@@H](CCCN=C(N)N)C(=O)NCC(N)=O)NC(=O)[C@H](CC(N)=O)NC1=O |  | Activity [4]: 0 IU/mg
0.18 IU/mg | NC(=O)CC[C@@H]1NC(=O)[C@H](Cc2ccccc2)NC(=O)[C@H](Cc2ccc(O)cc2)NC(=O)[C@@](N)(CO)CSSC[C@H](C(=O)N2CCC[C@H]2C(=O)N[C@@H](CCCN=C(N)N)C(=O)NCC(N)=O)NC(=O)[C@H](CC(N)=O)NC1=O |  | 
0 IU/mg | CC(C)[C@@H]1NC(=O)[C@H](C)N(Cc2ccccc2)C(=O)[C@H](Cc2ccc(O)cc2)NC(=O)CCSSC[C@H](C(=O)N2CCC[C@H]2C(=O)N[C@@H](CCCN=C(N)N)C(=O)NCC(N)=O)NC(=O)[C@H](CC(N)=O)NC1=O |  | 
